Data taken from paper PMC3108854 (Molecular and biochemical parasitology, 2010).
Each block holds one molecule with its values, some of them ahead of it.

What was measured:
Pf dUTPase = target: T1, Pf dUTPase (Plasmodium falciparum, UniProt Q8II92); experiment: dUTPase biochemical assay
T1 sequence (Q8II92 1-173): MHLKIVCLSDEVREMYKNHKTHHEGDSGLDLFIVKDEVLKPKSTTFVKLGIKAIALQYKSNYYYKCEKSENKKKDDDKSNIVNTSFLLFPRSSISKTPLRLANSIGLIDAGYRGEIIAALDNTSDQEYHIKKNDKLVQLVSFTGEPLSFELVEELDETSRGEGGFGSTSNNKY

[1] = target: T2, Pf N-Myristoyl Transferase (Plasmodium falciparum, UniProt Q8ILW6); experiment: N-myristoyltransferase biochemical assay; conditions: read-out: NMT IC50, positive control
T2 sequence (Q8ILW6 1-410): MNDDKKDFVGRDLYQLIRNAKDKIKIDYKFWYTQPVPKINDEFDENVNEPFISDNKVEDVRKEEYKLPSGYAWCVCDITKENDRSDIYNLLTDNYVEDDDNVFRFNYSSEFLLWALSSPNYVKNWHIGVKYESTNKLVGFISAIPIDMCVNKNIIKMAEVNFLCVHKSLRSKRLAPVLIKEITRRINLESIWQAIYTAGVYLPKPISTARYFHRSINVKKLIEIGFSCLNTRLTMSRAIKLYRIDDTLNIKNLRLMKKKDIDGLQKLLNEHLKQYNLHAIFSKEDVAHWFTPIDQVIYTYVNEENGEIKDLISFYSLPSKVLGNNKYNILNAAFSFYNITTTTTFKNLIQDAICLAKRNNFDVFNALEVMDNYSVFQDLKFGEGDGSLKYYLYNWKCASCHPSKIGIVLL

[2] = target: Pf Adenylosuccinate Synthase (Plasmodium falciparum, UniProt Q9U8D3); experiment: adenylosuccinate synthetase biochemical assay
P. falciparum strain 3d7 = experiment: erythrocyte-based P. falciparum strain 3d7 infection; assay type: cell-based; conditions: Plasmodium falciparum, 3D7, read-out: EC50 against P. falciparum in vitro
Summary of the method: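 P. falciparum was grown in erythrocytes. The primary screen used 1.25 μM, and ≥50% growth inhibition counted as a hit. Hits were retested in 8-point dose-response curves for EC₅₀ against sulfadoxine-resistant 3D7 and multidrug-resistant W2. Compounds with CC₅₀/EC₅₀ <5 (Huh7 cells) or that quenched fluorescence were excluded.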

Pf Adenylosuccinate Synthase, sequence (Q9U8D3 whole entry): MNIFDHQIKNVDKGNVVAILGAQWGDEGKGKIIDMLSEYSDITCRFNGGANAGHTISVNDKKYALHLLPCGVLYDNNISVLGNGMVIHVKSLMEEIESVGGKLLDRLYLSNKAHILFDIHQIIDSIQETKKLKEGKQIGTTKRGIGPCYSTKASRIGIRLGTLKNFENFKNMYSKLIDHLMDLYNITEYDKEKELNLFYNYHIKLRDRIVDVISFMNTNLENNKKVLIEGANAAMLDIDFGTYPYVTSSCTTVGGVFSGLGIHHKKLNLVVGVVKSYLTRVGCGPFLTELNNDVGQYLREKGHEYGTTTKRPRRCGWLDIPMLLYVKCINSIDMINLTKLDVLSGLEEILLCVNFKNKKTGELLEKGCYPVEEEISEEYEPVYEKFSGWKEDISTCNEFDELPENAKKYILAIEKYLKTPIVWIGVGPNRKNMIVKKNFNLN

IC50 (Pf dUTPase): 2.4 µM
SMILES: O=c1ccn([C@H]2C[C@H](O)[C@@H](COC(c3ccccc3)(c3ccccc3)c3ccccc3)O2)c(=O)[nH]1 [2′-deoxy-5′-O-(triphenylmethyl)uridine]

IC50 [1]: ~3 µM
SMILES: O=C(O)C1=CC(=C(c2ccc(O)c(C(=O)O)c2)c2ccc(O)c(C(=O)O)c2)C=CC1=O [aurintricarboxylate]

SMILES: O=CN(O)CC(=O)O [Hadacidin]
IC50 [2]: 62 µM

EC50 (P. falciparum strain 3d7): ~7.05 µM
SMILES: O=P(O)(O)C(O)(Cc1ccccc1)P(=O)(O)O [(1-hydroxy-2-phenylethylidene)bis-phosphonic acid]
